Source: ChEMBL document CHEMBL4138078, “Structure-based virtual screening and optimization of modulators targeting Hsp90-Cdc37 interaction” (Eur J Med Chem, 2017)
pIC50, pKd: −log10 of the molar value. Activity calls are given as the source filed them. The calls are words filed in the database; no cut-off is given here.

What was measured:
Homo sapiens [1] = species on record: Homo sapiens; experiment: Inhibition of full length His-tagged HSP90/GST-tagged Cdc37 (unknown origin) interaction at 100 uM after 1 hr by HTRF assay relative to control
Summary of the method: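 HTRF assay using His-tagged full-length Hsp90 and GST-tagged Cdc37 M, each 250 nM final, in PBS with an extra 400 mM KF, pH 7.4. Compound incubated 1 h at 37 °C. Anti-GST-Cryptate and anti-6His-XL665 then added, 0.5 h at 37 °C. Ex 320 nm; ratio = (665/620 nm) × 10000. No-compound negative control and reagent-only blank.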

Homo sapiens [2] = species on record: Homo sapiens; experiment: Inhibition of full length His-tagged HSP90/GST-tagged Cdc37 (unknown origin) interaction at 10 uM after 1 hr by HTRF assay relative to control
Homo sapiens [3] = species on record: Homo sapiens; experiment: Inhibition of HSP90/Cdc37 protein-protein interaction in human SKBR3 cells assessed as decrease in Akt level after 24 hrs by Western blot analysis; assay type: cell-based
Summary of the method: (§1)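 SKBR-3 cells treated with compound at 1, 10 and 50 μM for 24 h. After a PBS rinse and trypsinisation, cells lysed in Tris-HCl pH 7.5 buffer with NaCl, EDTA, NP-40, PMSF, NaF and DTT; lysate spun 12000 rpm, 10 min, 4 °C. Protein by BCA, equal loads on SDS-PAGE. Probed for Hsp90, Akt, Cdk4, β-actin; DyLight 800 secondary, infrared imaging.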

Homo sapiens [4] = species on record: Homo sapiens; experiment: Inhibition of N-terminal GST-tagged HSP90/Cdc37 (unknown origin) interaction expressed in Escherichia coli preincubated with Cdc37 for 1 hr followed by addition to HSP90 by GST-pull down assay
Summary of the method: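 Pull-down with 10 μg GST-Hsp90 N-terminal domain immobilised as bait on glutathione resin spin columns. Compound incubated with Cdc37 for 1 h at 37 °C, then added to the columns. Loading buffer 25 mM Tris, 0.15 M NaCl, pH 7.2; elution with extra 10 mM reduced glutathione; spins 1 min at 1,000 × g, 4 °C. Eluate analysed by SDS-PAGE and anti-GST/anti-His western blot.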

Heat shock protein HSP90 [5] = biological target: T1, Heat shock protein HSP90 (Homo sapiens, UniProt P07900+P08238); experiment: Binding affinity to N-terminal GST-tagged HSP90 (unknown origin) expressed in Escherichia coli by biolayer interferometry analysis
Homo sapiens [6] = species on record: Homo sapiens; experiment: Inhibition of HSP90/Cdc37 protein-protein interaction in human SKBR3 cells assessed as decrease in CDK4 level after 24 hrs by Western blot analysis; assay type: cell-based; summary of the method: as §1
A549 = experiment: Antiproliferative activity against human A549 cells after 72 hrs by MTT assay; assay type: functional, cell-based; conditions: A549, 72 h
Summary of the method: (§2)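 Cells seeded at 10000/well and left 24 h, then exposed to compounds in DMSO (200 μM down to 0.823 μM, three-fold steps) for 72 h at 37 °C. Viability was read by MTT (5 mg/mL in PBS) with formazan dissolved in DMSO, OD at 490 nm. IC50 was taken from parallel experiments as mean ± SD. Media: MCF-7 in MEM, SKBR-3 in RPMI-1640, A549 in F12K, each with 10% FCS.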

[7] = Inhibition of full length His-tagged HSP90/GST-tagged Cdc37 (unknown origin) interaction after 1 hr by HTRF assay; design: species or system Homo sapiens
Summary of the method: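 Final 250 nM each of His-Hsp90 (full length) and GST-Cdc37 M in PBS with extra 400 mM KF, pH 7.4. Compound added (300 μM to 1.23 μM, three-fold steps), 1 h at 37 °C. Anti-GST-cryptate and anti-6His-XL665 added, 0.5 h at 37 °C. TR-FRET read at ex 320 nm, em 665/620 nm, ratio ×10000. No-compound and reagent-only controls included.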

SK-BR-3 [8] = experiment: Antiproliferative activity against human SKBR3 cells after 72 hrs by MTT assay; assay type: functional, cell-based; conditions: SK-BR-3, 72 h; summary of the method: as §2
MCF7 = experiment: Antiproliferative activity against human MCF7 cells after 72 hrs by MTT assay; assay type: functional, cell-based; conditions: MCF7, 72 h; summary of the method: as §2
SK-BR-3 [9] = experiment: Effect on HSP90 level in human SKBR3 cells at 1 to 50 uM after 24 hrs by Western blot analysis; assay type: functional, cell-based; summary of the method: as §1
Heat shock protein HSP90 [10] = biological target: T1, Heat shock protein HSP90; experiment: Inhibition of GA-FITC binding to N-terminal GST-tagged HSP90 (unknown origin) expressed in Escherichia coli at 100 uM after 30 mins fluorescence polarization assay relative to control
Heat shock protein HSP90 [11] = biological target: T1, Heat shock protein HSP90; experiment: Inhibition of N-terminal GST-tagged HSP90 ATPase activity (unknown origin) expressed in Escherichia coli at 100 uM after 1 hr in presence of ATP by spectrophotometric assay relative to control
Summary of the method: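 ADP Hunter Plus ADP-detection kit. Compound at 100 μM final in 15 mM HEPES, 20 mM NaCl, 1 mM EDTA, 10 mM MgCl2, 0.02% Tween20, pH 7.4. Mixed in equal volumes with Hsp90 (5 μM) and ATP (100 μM), 1 h at 37 °C. Detection reagents A and B added, 30 min at room temperature; ex 540/em 620 nm. Protein-free background; no-ligand wells set as 100% activity.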

SMILES	inhibition (Homo sapiens [1])	further results
CCOC(=O)c1cccc(NC(=O)CSc2nnc(-c3ccc(O)cc3)n2Cc2ccccc2)c1	14.1%	
COc1ccc(-c2c(C)oc3cc(OCCN4CCN(CCO)CC4)ccc3c2=O)cc1OC	< 10%	
CO[C@H]1/C=C\C=C(/C)C(=O)NC2=CC(=O)C(NCCN(C)C)=C(C[C@@H](C)C[C@H](OC)[C@H](O)[C@@H](C)/C=C(\C)[C@@H]1OC(N)=O)C2=O (stereo in doubt)		inhibition (Homo sapiens [2]): inactive
COc1ccc(C(=O)Nc2ccccc2C(=O)NCCCCO)cc1OC	19.3%	
Cn1nccc1NS(=O)(=O)c1ccc(NC(=O)CCC(=O)Nc2ccc(S(=O)(=O)Nc3ccnn3C)cc2)cc1	79.4%	inhibition (Homo sapiens [3]): Dose-dependent effect; inhibition (Homo sapiens [4]): Dose-dependent effect; pKd (Heat shock protein HSP90 [5]): 4.39 to 4.40; inhibition (Homo sapiens [6]): Dose-dependent effect; pIC50 (A549): 4.42; pIC50 [7]: 4.56 to 4.57; pIC50 (SK-BR-3 [8]): 4.83; pIC50 (MCF7): 4.58; Activity (SK-BR-3 [9]): inactive
NC(=O)COc1ccc(/C=N/NC(=O)[C@H]2CCCN2S(=O)(=O)c2ccc(Cl)cc2)cc1	< 10%	
COc1ccc(S(=O)(=O)N(CC(=O)N/N=C/c2ccc(OCC(N)=O)cc2)c2ccccc2)cc1	< 10%	
Cn1c(SCC(=O)Nc2ccc3nc(SCC(=O)c4ccc(Cl)cc4)sc3c2)nnc1-c1ccc(N)cc1	< 10%	
O=C(CCC(=O)Nc1ccc(S(=O)(=O)Nc2ncccn2)cc1)Nc1ccc(S(=O)(=O)Nc2ncccn2)cc1	< 10%	
O=C(CCC(=O)Nc1ccc(S(=O)(=O)Nc2nccs2)cc1)Nc1ccc(S(=O)(=O)Nc2nccs2)cc1	< 10%	
Cc1ccnc(NS(=O)(=O)c2ccc(NC(=O)CCC(=O)Nc3ccc(S(=O)(=O)Nc4nccc(C)n4)cc3)cc2)n1	< 10%	
O=C(CCC(=O)Nc1ccc(S(=O)(=O)Nc2ccccc2)cc1)Nc1ccc(S(=O)(=O)Nc2ccccc2)cc1	49.6%	
CCOC(=O)c1c(C)n(Cc2ccccc2)c2ccc(OC[C@H](O)CN3CCN(CCO)CC3)cc12	< 10%	
CS(=O)(=O)N(CC(=O)N/N=C/c1ccc(OCC(=O)Nc2ccc(F)cc2)cc1)c1ccc(Cl)c(Cl)c1	< 10%	
Cc1noc(NS(=O)(=O)c2ccc(NC(=O)CCC(=O)Nc3ccc(S(=O)(=O)Nc4onc(C)c4C)cc3)cc2)c1C	48.7%	
COc1ccc([C@H](CC(=O)O)NC(=O)CCc2c(C)c3ccc(O)cc3oc2=O)cc1OC	< 10%	
Cc1cc(NS(=O)(=O)c2ccc(NC(=O)c3ccc(C(=O)Nc4ccc(S(=O)(=O)Nc5cc(C)on5)cc4)cc3)cc2)no1	inactive	
O[C@H](COc1ccc(OC[C@H](O)CN2CCN(c3cccc(Cl)c3)CC2)cc1)CN1CCN(c2cccc(Cl)c2)CC1	47.6%	pIC50 (A549): < 4.00; pIC50 [7]: 3.89; pIC50 (SK-BR-3 [8]): < 4.00; pIC50 (MCF7): 4.05
Cc1cc(NS(=O)(=O)c2ccc(NC(=O)CCCC(=O)Nc3ccc(S(=O)(=O)Nc4cc(C)on4)cc3)cc2)no1	59.3%	inhibition (Heat shock protein HSP90 [10]): inactive; inhibition (Homo sapiens [4]): Dose-dependent effect; Kd (Heat shock protein HSP90 [5]): 80.4 µM; pIC50 (A549): 4.12; pIC50 [7]: 4.11; pIC50 (SK-BR-3 [8]): 4.23; inhibition (Heat shock protein HSP90 [11]): < 10%; pIC50 (MCF7): 4.17
CCOc1cc(CNc2ccc(N3CCOCC3)c(C(=O)OC)c2)cc(Cl)c1OCC(N)=O	< 10%	
COc1cc(/C=C2\SC(=S)N(CCCCCCN3C(=O)/C(=C\c4ccc(O)c(OC)c4)SC3=S)C2=O)ccc1O	17%	
Cn1nccc1NS(=O)(=O)c1ccc(NC(=O)CC(=O)Nc2ccc(S(=O)(=O)Nc3ccnn3C)cc2)cc1	50.9%	
CCCOC(=O)c1ccc(Oc2c(C)oc3c(CN4CCN(CCO)CC4)c(O)ccc3c2=O)cc1	< 10%	
